The format of data set [1] is physicochemical. The following applies: fit of NMR chemical shift changes with concentration, D2O, 298 K, pH 7.0.
Data set [2] is described as follows: Dynamic light scattering of free peptides. The following applies: DLS, lower peptide concentration (100 µM). The format is physicochemical. An outline of the steps: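 Free stapled peptide stocks, quantified by absorbance at 280 nm, were diluted into D₂O or H₂O to 100 µM or 1 mM and centrifuged at 6,000–8,000 g before loading. Light scattering was recorded as one hundred 5-s scans per sample at ambient temperature and corrected for solvent signal. Normalized intensity was plotted against radius, and the hydrodynamic radius and polydispersity index of major peaks were reported.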

In data set [3] the target is CA-CTD dimerization helix peptide CTD dimerization helix (Human immunodeficiency virus 1) (UniProt O93182). The settings on record: cited from earlier work.

Where a SMILES comes first, the peptide text is derived from it. Bridges are numbered along the chain shown (N, C = ends). [ ]: non-standard residue; d: D form. S5 = C=CCCC[C@](C)(N)C(=O)O

Consider `CC[C@H](C)[C@H](N)C(=O)N[C@H](C(=O)N[C@@H](Cc1ccccc1)C(=O)N[C@@]1(C)CCC/C=C\CCC[C@@](C)(C(=O)N[C@@H](Cc2ccc(O)cc2)C(=O)N[C@@H](Cc2ccc(O)cc2)C(=O)NCC(=O)N[C@@H](CCCCN)C(=O)N[C@@H](CCCCN)C(=O)N[C@@H](CCCCN)C(N)=O)NC(=O)[C@H](CC(C)C)NC(=O)[C@H](CC(C)C)NC(=O)[C@H](CC(=O)O)NC1=O)[C@@H](C)O` [NYAD-13] (H-ITF[S5]DLL[S5]YYGKKK-NH2; staple (Z) 4-8; N-terminus and C-terminus assumed), for which the “Kd of self-association, isodesmic model of indefinite association” value in data set [1] came out at 2500 ± 1400 µM. In addition, the “effective radius of gyration of monomer” value in data set [2] turned out to be 1 nm. As for “CA-CTD dimerization helix peptide CTD dimerization helix (from UniProt O93182)”, the Kd in data set [3] is 17 µM.

In general, Kd refers to a measure of binding affinity in units of concentration.
